HTR2A ag: agonists of mouse serotonin 5-HT2A receptor (HTR2A); 360,000 tested, 0.66% active; P35363; CHO-K1 mHTR2A beta-arrestin complementation, luminescence; percent of 30 µM serotonin response; AID 624169; activation, % at 7.6 µM;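 active = activation above a run cutoff, the mean activation of all tested compounds plus 3 SD, cut at about 14% in these data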
EBI2 antag: antagonists of human EBI2 receptor; EBI2 beta-arrestin recruitment, luminescence, 7a,25-OHC stimulated; inhibition, % at 5 µM; 360,000 tested, 0.81% active; in the data active = inhibition above about 38%;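 note: enzyme fragment complementation signal reports receptor beta-arrestin coupling in cells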
CXCR6 block: CXCR6 (human) receptor inhibition; CHO-K1 PathHunter CXCR6 beta-arrestin, luminescence; inhibition, % at 20 µM; 360,000 tested, 0.36% active; in the data active = inhibition above about 34%, passing the limit was not always enough;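 note: antagonist mode with CXCL16 agonist at 10 nM final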
CCR6 antag: CCR6 (human) receptor antagonism | inhibition, % at 20 µM | 340,000 tested, 0.49% active | AID 493098 | CHO-K1 CCR6 PathHunter beta-arrestin, luminescence, CCL20-stimulated | P51684;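 active = compounds whose inhibition of the agonist-driven luminescence signal at 20 µM reaches about 50%, limit read from the data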;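 note: cells stimulated with CCL20 at 14 nM final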
APJ ag: APJ receptor agonism | 330,000 tested, 0.11% active | activation, % at 20 µM | CHO-K1 APJ PathHunter beta-arrestin, luminescence; 0% DMSO wells, 100% apelin | P35414;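 active = activation more than six SD over the plate average, tested at 20 µM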
Target sequence (P35414 whole entry, looked up): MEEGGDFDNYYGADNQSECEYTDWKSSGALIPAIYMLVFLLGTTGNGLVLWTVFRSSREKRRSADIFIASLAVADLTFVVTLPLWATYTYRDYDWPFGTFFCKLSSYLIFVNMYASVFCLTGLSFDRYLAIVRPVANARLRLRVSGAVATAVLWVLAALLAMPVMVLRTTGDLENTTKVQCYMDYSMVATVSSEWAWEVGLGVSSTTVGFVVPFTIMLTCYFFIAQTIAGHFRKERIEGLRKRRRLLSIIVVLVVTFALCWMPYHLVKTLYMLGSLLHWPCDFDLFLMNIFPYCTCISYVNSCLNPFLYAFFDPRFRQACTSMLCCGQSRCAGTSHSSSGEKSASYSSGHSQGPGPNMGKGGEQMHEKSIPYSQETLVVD
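Assay system: CHO-K1 cells stably expressing ProLink-tagged human APJ and arrestin–beta-gal acceptor. Compound dosing: 20 µM single point, 1% DMSO. Times: 16-18 h seeding, 90 min dark compound exposure, 60 min detection. Detection: beta-gal luminescence. Evaluation: APJ–arrestin association signal. Controls: negative DMSO alone, positive Apelin-13 at 10 nM.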
APJ antagonist: APJ receptor antagonism; P35414; CHO-K1 APJ beta-arrestin complementation, luminescence; inhibition, % at 20 µM; 330,000 tested, 0.32% active; AID 2521;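 active = inhibition above about 40% at 20 µM, limit read from the data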;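 note: cells challenged with 10 nM apelin-13 agonist together with compound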
EBI2 antag conf: confirmation of human EBI2 receptor antagonists; shares compounds with EBI2 antag; EBI2 beta-arrestin luminescence, 7a,25-OHC antagonism; inhibition, % at 5 µM; 2,400 tested, 29% active; AID 651997;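 active = inhibition of at least 50%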
EBI2 ag: counter-screen for EBI2 antagonists: EBI2 agonist activity. activation, % at 5 µM. AID 652000. shares compounds with EBI2 antag. EBI2-expressing cells, agonist mode, luminescence, 60 min; 0% vehicle, 100% 7α,25-dihydroxycholesterol control. 2,400 tested, under 10 active;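 active = activation of at least 50%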
bGal cs: inhibits E. coli beta-galactosidase, counter-screen for EBI2 antagonists; shares compounds with EBI2 antag; purified beta-galactosidase, luminescent Galacton Star, 15 min; inhibition, % at 5 µM; 2,400 tested, 1% active;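 active = replicate-average signal at least 3 plate SD below neutral wells, shown as high inhibition, flagging enzyme-inhibiting false positives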;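 note: higher means stronger loss of beta-gal luminescence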
Numbers stand for hits; - = inactive; . = no result shown. This is a sample that favours compounds with a hit; in the whole collection about 2.1% have one here.

SMILES | HTR2A ag | EBI2 antag | CXCR6 block | CCR6 antag | APJ ag | APJ antagonist | EBI2 antag conf | EBI2 ag | bGal cs
O=C(NCCCn1ccnc1)/C(=C/c1cccs1)NC(=O)c1ccco1 | - | - | - | - | - | - | . | . | .
CCOc1cccc(-c2nn(-c3ccccc3)cc2/C=C(/C#N)C(=O)NCCCn2ccnc2)c1 | - | 39.9 | - | - | - | - | - | - | -
Oc1cccc(/C=C/c2ccc3cccc(O)c3n2)c1 | - | - | - | - | - | - | . | . | .
O=C(Nc1ccc2ccccc2n1)c1ccc(Cl)cc1 | - | 61.1 | - | - | - | - | - | - | -
Cc1ccc(SC(C)C(=O)NCc2ccncc2)cc1 (centres undefined) | - | - | - | - | - | - | . | . | .
Cc1c(C(=O)N2CCN(CCc3ccccn3)CC2)oc2ccc(Cl)cc12 | - | 54 | - | - | - | - | - | - | -
COc1ccc(OC2CCN(C(=O)Nc3ccc(C)cc3)CC2)cc1 | - | 82.9 | - | - | - | - | 61.3 | - | -
C=C(C)c1cccc(C(C)(C)NC(=O)Nc2nnc(C(C)C)s2)c1 | - | - | - | - | - | - | . | . | .
Cc1ccc(OCCNC(=O)c2cccc(Oc3ccc(C(F)(F)F)cc3[N+](=O)[O-])c2)cc1 | - | 40 | - | - | - | - | - | - | -
COc1cccc(N2CC(C(=O)N3CCC4(CC3)CC(=O)c3ccccc3O4)CC2=O)c1 (centres undefined) | - | - | - | - | - | - | . | . | .
CCOC(=O)c1sc(NC(=O)/C=C/c2cnn(CC)c2C)c(C(=O)OCC)c1C | - | 40 | - | - | - | - | - | - | -
Cc1ccc(-c2nnc(SCC(=O)NNC(=O)COc3ccccc3C)n2C)cc1 | - | 53 | - | - | - | - | - | - | -
Cc1ccc(S(=O)(=O)Nc2ccccc2)cc1[N+](=O)[O-] | - | - | - | - | . | . | . | . | .
COc1ccc(/C=C2\SC(c3ccc(C)cc3)=NC2=O)cc1OC | - | - | - | - | - | - | . | . | .
N#Cc1cc2c(nc1SCC(=O)Nc1sc3c(c1C#N)CCC3)CCCCCC2 | - | 46.9 | - | - | - | - | - | - | -
COc1ccc(C(=O)C2CCN(C(=O)c3ccc(OC)cc3)CC2)cc1 | - | 58.1 | - | - | - | - | - | - | -
Cc1ccc(S(=O)(=O)N(C(=O)c2ccncc2)c2ccc(OC(=O)c3ccncc3)cc2)c(C)c1 | - | - | - | - | - | - | . | . | .
CC(=O)N1N=C(c2ccncc2)CC1c1ccccc1O (centres undefined) | - | - | - | - | - | - | . | . | .
CCN1CCN(C(=O)c2cc3cc(F)ccc3[nH]2)CC1 | - | 55 | - | - | - | - | - | - | -
COc1ccc(NC(=O)C(C2CC2)n2c(=O)c(-c3cc4ccccc4[nH]3)nc3ccccc32)cc1 (centres undefined) | - | - | . | . | . | . | . | . | .
O=C(/C=C/c1ccc(Cl)c(C(F)(F)F)c1)N1CCN(c2ccccn2)CC1 | - | 48 | - | - | - | - | - | - | -
O=C(CCC(=O)N/N=C/c1ccco1)N/N=C/c1ccco1 | - | - | - | - | - | - | . | . | .
O=C(/C=C/c1ccccc1F)N1CCN(c2ccccn2)CC1 | - | 45 | - | - | - | - | - | - | -
COc1ccc2cc(C3CC(c4ccco4)=NN3C(=O)CCC(=O)O)c(Cl)nc2c1 (centres undefined) | - | - | - | - | - | - | . | . | .
O=C(NC1CCCC1)C1CCC(CNS(=O)(=O)c2cccs2)CC1 (centres undefined) | - | - | - | - | - | - | . | . | .
SMILES | HTR2A ag | EBI2 antag | CXCR6 block | CCR6 antag | APJ ag | APJ antagonist | EBI2 antag conf | EBI2 ag | bGal cs
O=C1CCN(Cc2ccccc2)C=C1c1ccc2ccccc2c1 | - | 90 | - | - | - | - | 65 | - | -
Cc1nnc(SCC(=O)Nc2ccc(F)cc2F)n(N)c1=O | - | - | - | - | - | - | . | . | .
CCOC(=O)/C(C#N)=C\c1cccnc1 | - | - | - | - | - | - | . | . | .
O=C(NCc1ccc(C(F)(F)F)cc1)C12CN(Cc3ccccc3)CC1C(c1cccc([N+](=O)[O-])c1)=NO2 (centres undefined) | - | - | - | - | - | - | . | . | .
O=c1c2c3nc4ccccc4nc3n(Cc3ccccc3)c2ncn1Cc1ccco1 | - | 50.9 | - | - | . | . | - | - | -
O=C(Nc1nnc([C@H]2C[C@H](O)[C@@H](CO)O2)s1)Nc1ccccc1C(F)(F)F | - | - | - | . | . | . | . | . | .
CCCN(CCC)Cc1c(C(=O)N/N=C/c2c[nH]c3ccccc23)nnn1-c1nonc1N | - | - | - | - | - | - | . | . | .
COc1cc2nc(CN3CCN(S(=O)(=O)c4ccccc4[N+](=O)[O-])CC3)[nH]c(=O)c2cc1OC | - | 45.2 | - | . | . | . | - | - | -
CN1CCN(C(=O)c2cc3sc4ccccc4c3s2)CC1 | - | 95.4 | - | - | - | - | 70.4 | - | -
O=C(O)C1Sc2[nH]c(=O)sc2C2c3cc(Br)ccc3OC(=O)C12 (centres undefined) | - | - | - | - | - | - | . | . | .
O=C(/C=C/c1ccc(Cl)cc1)NCCc1ccccc1 | - | 54.3 | - | - | - | - | - | - | -
CCCC1(C(=O)OC)NC(c2cccc(F)c2)C2C(=O)N(CC)C(=O)C21 (centres undefined) | - | - | - | - | - | - | . | . | .
COc1ccccc1OCC(=O)N1CCN(c2ccccc2OC)CC1 | - | - | - | - | - | - | . | . | .
COc1ccc(-n2c(Cc3cccn3C)nnc2SCC(=O)Nc2ccccc2OC)cc1 | - | 45.0 | - | - | - | - | - | - | -
COC(=O)/C=C1/SC(=NC(=O)c2ccc(OC)cc2)NC1=O | - | - | - | - | - | - | . | . | .
COC(=O)c1cccc(NC(=O)c2cc3ccccc3o2)c1 | - | 44 | - | - | - | - | - | - | -
Cc1cc(C)c(S(=O)(=O)Nc2ccc(N(C)C)cc2)c(C)c1-n1cnnn1 | - | 65 | - | - | - | - | - | - | -
O=C(c1cc2ccccc2o1)N1CCN(c2ccccc2Cl)CC1 | - | 86 | - | - | - | - | 67 | - | -
Cc1ccc(NC(=O)C2(C)CCN2Cc2csc3ccccc23)cc1 (centres undefined) | - | - | - | . | . | . | . | . | .
COc1ccc(/C=C2/C(=O)N(c3ccccc3)N=C2C)cc1 | - | - | - | - | - | - | . | . | .
O=C(c1ccccc1)N1CCN(CC(O)COc2ccc(Br)cc2)CC1 (centres undefined) | - | 71.0 | - | - | - | - | - | - | -
O=C(Cn1c2ccccc2c2nc3n(c(=O)c21)CCCS3)Nc1ccccc1 | - | - | - | - | - | - | . | . | .
